ABHD4 inh – ABHD4 inhibitors, primary screen, biochemical, fluorescence polarization, mouse | (Lyso)-N-acylphosphatidylethanolamine lipase (Mus musculus), Q8VD66 | purified mABHD4, FP-Rh probe fluorescence polarization | inhibition, % at 8.92 µM | 370,000 tested, 0.54% active | AID 720543, 2013;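 active means inhibition exceeding the mean over every tested compound plus 3 SD, cut at about 30% in these data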;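 further: 0% = plate median of compound wells and 100% = S159A mutant with DMSO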
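Assay system: wild-type mouse ABHD4 protein; compound: single nominal dose of 8.92 µM, 0.89% DMSO final; schedule: 45 min + 60 min at 25 °C; measured by: FP readout, ex 525 nm / em 598 nm; evaluation: % inhibition of FP-Rh probe binding versus controls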
Tn7 DDE FP – inhibitors of Tn7 peptide binding to fibrin DD(E), primary screen, biochemical, fluorescence polarization, human fibrin, Tn7 probe | FP displacement of FITC-Tn7 peptide from fibrin DD(E); 0% = median of compound wells per plate | Fibrinogen beta chain (Homo sapiens), P02675 | inhibition, % at 8.3 µM | 370,000 tested, 0.13% active;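 active means inhibition above the mean of compounds falling within the control limits plus 3 SD of them, cut at about 14% in these data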;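 further: 0% = plate median of compound wells and 100% = 10 µM Aha-Tn7 peptide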
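Test system: human clot-derived fibrin DD(E) complex / Quantity: 2 µM final DD(E) protein / Incubation: 10 min plus 3 h, room temperature / Measured by: fluorescence polarization / Benchmarks: high control of 10 µM Aha-Tn7 peptide / Replicates: singlicate testing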
HTRA1 inh – HTRA1 serine protease inhibitors, primary screen, biochemical, fluorescence polarization, HTS; AID 504803, 2011; recombinant HTRA1, FP-rhodamine activity-based probe; 340,000 tested, 0.5% active; inhibition, % at 5.96 µM; in the data active means inhibition above about 36%;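 further: 0% = enzyme with DMSO and 100% = wells lacking enzyme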
Tn6 DDE FP – inhibitors of Tn6 peptide binding to fibrin DD(E), primary screen, biochemical, fluorescence polarization, human fibrin, Tn6 probe; Fibrinogen beta chain (Homo sapiens), P02675; Fibrin DD(E) TRITC-Tn6 fluorescence polarization displacement; inhibition, % at 8.3 µM; 370,000 tested, 0.21% active; AID 720509, 2013;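 active means inhibition above a per-campaign cutoff: mean of compounds within control limits plus 3 SD, cut at about 15% in these data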;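 further: 0% = median of all compound wells on the plate and 100% = blocking peptide control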
TCR-CD3 inh – inhibitors of human TCR-CD3 interaction, primary screen, biochemical, fluorescence, TAMRA-labeled TCR probe | T-cell receptor (TCR) | inhibition, % at 9.4 µM | 360,000 tested, 0.37% active | AID 651800, 2012; in the data active means inhibition above about 19%;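 further: recombinant mutant TCR 2C K166C tagged with TAMRA read by polarization; 0% = receptor in buffer alone and 100% = receptor with positive control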
SIAE inh – human SIAE inhibitors, primary screen, biochemical, fluorescence polarization, FP-Rh probe, 1536-well HTS. inhibition, % at 9.66 µM. 370,000 tested, 0.69% active. Sialate O-acetylesterase (Homo sapiens), Q9HAT2. SIAE FP-Rh probe binding. AID 1053197, 2014;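 active means inhibition above a cutoff: mean of compounds within the control limits plus 3 SD of those, cut at about 17% in these data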;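 further: 0% = plate median of compound wells and 100% = probe without SIAE protein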
Target sequence (Q9HAT2 whole entry, looked up): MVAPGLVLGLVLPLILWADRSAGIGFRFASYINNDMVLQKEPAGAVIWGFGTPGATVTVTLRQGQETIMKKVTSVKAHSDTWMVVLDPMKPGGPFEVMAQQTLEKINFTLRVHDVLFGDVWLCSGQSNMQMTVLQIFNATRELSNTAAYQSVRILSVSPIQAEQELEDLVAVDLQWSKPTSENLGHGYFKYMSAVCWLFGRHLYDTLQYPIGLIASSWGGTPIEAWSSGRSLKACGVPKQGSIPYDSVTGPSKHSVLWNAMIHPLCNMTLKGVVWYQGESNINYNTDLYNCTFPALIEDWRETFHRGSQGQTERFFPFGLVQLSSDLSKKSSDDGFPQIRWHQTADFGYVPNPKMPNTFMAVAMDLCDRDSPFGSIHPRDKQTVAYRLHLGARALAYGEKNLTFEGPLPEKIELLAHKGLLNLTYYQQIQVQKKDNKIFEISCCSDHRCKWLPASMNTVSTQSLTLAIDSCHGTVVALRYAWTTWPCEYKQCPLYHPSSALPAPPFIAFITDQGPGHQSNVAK
mABHD4 conf – ABHD4 inhibitors, retest, confirmation, biochemical, fluorescence polarization, mouse | shares compounds with ABHD4 inh | 1,800 tested, 55% active | purified mABHD4, FP-Rh probe fluorescence polarization | inhibition, % at 8.92 µM;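 active means mean inhibition across replicates above the hit cutoff set in the primary screen, cut at about 30% in these data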;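 further: 0% = wild-type ABHD4 with DMSO and 100% = catalytically dead S159A mutant with DMSO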
* marks the source's active call; other numbers are inactive results; . = not tested or not shown. Compounds with a hit are over-represented: about 1.8% of the library has one in this group of screens.

SMILES	ABHD4 inh	Tn7 DDE FP	HTRA1 inh	Tn6 DDE FP	TCR-CD3 inh	SIAE inh	mABHD4 conf
CCN(CC)S(=O)(=O)c1ccc(N2CCOCC2)c(NC(=O)c2cccc3c(=O)c(C)c(-c4ccccc4)oc23)c1	33*	-2	-42	-1	-5	-18	37*
Cc1ccc(N(CC(=O)Nc2ccc(-c3nc4ccc(C)cc4s3)cc2)S(C)(=O)=O)cc1	-8	-6	-41	0	-1	-4	.
C=CCOc1ccc(C=NNc2ccc(S(=O)(=O)Nc3ccccc3C(=O)O)cc2[N+](=O)[O-])cc1OC	50*	1	26	-1	16	11	59*
CC(C)CCNC(=O)c1csc2c1CCCCC2	-9	6	3	1	1	0	.
COc1ccc2c(c1OC)c(=O)n1c3ccc(OC(C)C(=O)NCCCN4CCOCC4)cc3c3ccnc2c31 (stereo not drawn)	.	.	1	.	.	.	.
CCN(CC)c1ccc(/C=N/Nc2nc3ccccc3[nH]2)c(O)c1	31*	6	17	-2	-3	28*	80*
O=C(Nc1ccc(C(O)(C(F)(F)F)C(F)(F)F)cc1)c1ccc(Cl)cc1	-52	0	.	-2	.	-22	.
CS(=O)(=O)c1ccc(C(=O)OC2CCOC2=O)cc1[N+](=O)[O-] (stereo not drawn)	2	0	-3	-3	-2	8	.
CC(C)=CCC/C(C)=C/C[C@]12C[C@H](C(=O)O)N(C(=O)OC(C)(C)C)[C@@H]1N(C(=O)OC(C)(C)C)c1ccccc12	51*	4	.	-7	.	1	40*
COc1ccccc1CCNC(=O)c1ccc(Br)s1	118*	3	-12	-12	-1	-2	-12
O=C(O)CSc1c(Cl)c(=O)oc2ccc(Cl)cc12	0	-3	2	0	6	-2	.
Cc1c(C#N)c(O)[nH]c(=O)c1N=Nc1ccc(Cl)c(C(=O)O)c1	1	-7	5	1	-5	-10	.
COc1ccc(OC)c(C2C(C#N)=C(N)Oc3c2c(C)nn3-c2cccc(Cl)c2)c1 (stereo not drawn)	22	0	11	-10	-11	10	.
Cc1[nH]c2c(ccc3ccccc32)c1C1C(CCN)C1(C)C (stereo not drawn)	30*	-2	24	-2	-9	4	47*
COc1ccccc1NS(=O)(=O)c1ccc(O)c(C(=O)OCC(=O)N2c3ccccc3CC2C)c1 (stereo not drawn)	35*	2	-13	2	-4	-6	29
CC(C)c1ccc(S(=O)(=O)N2CCN(CC(=O)Nc3ccc(Cl)cc3F)CC2)cc1	-2	6	-4	1	-9	1	.
COC(=O)C1CN(C2CCCC2)CCS(=O)(=O)N1Cc1cn(Cc2ccc(OC)cc2)nn1 (stereo not drawn)	2	-9	.	2	.	-6	.
CCOC(=O)c1c(C)[nH]c2cc(Br)c(O)cc12	39*	-5	0	1	3	6	60*
COc1ccc(OC)c(-c2csc(NC(=O)COC(=O)c3ccc(NC(=O)CC#N)cc3)n2)c1	.	.	-57	.	.	.	.
O=C(/C=C1\C(=O)Nc2ccccc21)/C=C1\C(=O)Nc2ccccc21	41*	-4	25	6	6	19*	24
Cc1c(Cl)cccc1N/C(SCC(=O)N1CCCCCC1)=C(/C#N)c1nc2ccccc2s1	35*	5	-3	-1	-3	-3	34*
Oc1ccccc1N=N/C(=N/Nc1ccccc1O)c1ccccc1	0	-1	9	8	0	4	.
c1ccc(-c2sc3ccccc3c2-c2ccc(OCCN3CCCC3)cc2)cc1	31*	-4	-27	1	0	2	28
CCN(CC)C(=O)/C=C/c1ccccc1	-15	-1	3	1	-1	1	.
O=c1c(-c2cccc3ccccc23)[n+]([O-])c2ccccc2n1O	49*	4	3	15	9	13	14
SMILES	ABHD4 inh	Tn7 DDE FP	HTRA1 inh	Tn6 DDE FP	TCR-CD3 inh	SIAE inh	mABHD4 conf
CCc1ccc(CNc2ccc3c(c2)ncn3CC)cc1	10	7	5	3	4	4	.
O=[N+]([O-])c1ccccc1N=Nc1ccc(O)cc1O	32*	-2	.	5	-6	12	54*
COc1ccccc1C(=O)N1[C@@H](C(C)C)COc2cc(Br)ccc2S1(=O)=O	6	-6	-4	2	3	3	.
NS(=O)(=O)c1ccc(CNC(=O)c2cc(=O)c3cc(Cl)ccc3o2)cc1	-2	-3	-7	-12	-4	-4	.
CCn1c(SCC(=O)NCC2CCCO2)nc2c(c1=O)SC(C)C2 (stereo not drawn)	4	6	-4	6	-8	5	.
Cc1nn(-c2cccc(Cl)c2)c2c1C(c1cccnc1)C(C#N)=C(N)O2 (stereo not drawn)	31*	1	23	3	-1	10	6
CC(=O)Oc1cc2c(c3ccccc13)CCC2=O	4	-5	8	0	1	6	.
COc1ccc(N2C(=O)CS/C2=C\[N+](=O)[O-])cc1	30*	-2	6	-15	-8	8	3
Cc1ccc(-n2nc(C)c3c2OC(N)=C(C#N)C3c2ccc(F)cc2)cc1 (stereo not drawn)	37*	3	24	-2	5	2	10
CC(=NNC(=S)SCc1ccccc1)c1ccccn1	56*	-2	12	-4	-10	2	-10
CCC[C@@H](CN1CCC[C@H]1CN1C(N)=NC[C@H]1CC(C)C)N1C[C@@H](Cc2ccccc2)N(CCCC2CCCC2)C1=N	34*	10	-5	11	2	15	26
Cc1c(C#N)c(O)[nH]c(=O)c1N=Nc1ccc(S(N)(=O)=O)cc1	39*	-2	9	-9	2	8	47*
COC(=O)C1=C(C)N(Cc2ccccc2C(F)(F)F)C(=NCc2ccc(OC)cc2)NC1c1cccc(F)c1 (stereo not drawn)	42*	3	.	6	-4	1	66*
Cc1cc([N+](=O)[O-])nn1Cc1noc(C(=O)NCCc2ccccn2)n1	6	9	0	2	-7	-1	.

High-throughput results deposited in PubChem BioAssay by The Scripps Research Institute Molecular Screening Center.
